NOD2-RIPK2 inh = NOD2-RIPK2 binding disruptors in cells, primary screen, fluorescence, CHO cells, BLA complementation | Receptor-interacting serine/threonine-protein kinase 2 (Homo sapiens), O43353 | CCF4 ratio | inhibition, % at 4.98 µM | 360,000 tested, 0.38% active; in the data active means inhibition above about 21%;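 further: 0% = vehicle only and 100% = reference blocker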
Target sequence (O43353 whole entry, looked up): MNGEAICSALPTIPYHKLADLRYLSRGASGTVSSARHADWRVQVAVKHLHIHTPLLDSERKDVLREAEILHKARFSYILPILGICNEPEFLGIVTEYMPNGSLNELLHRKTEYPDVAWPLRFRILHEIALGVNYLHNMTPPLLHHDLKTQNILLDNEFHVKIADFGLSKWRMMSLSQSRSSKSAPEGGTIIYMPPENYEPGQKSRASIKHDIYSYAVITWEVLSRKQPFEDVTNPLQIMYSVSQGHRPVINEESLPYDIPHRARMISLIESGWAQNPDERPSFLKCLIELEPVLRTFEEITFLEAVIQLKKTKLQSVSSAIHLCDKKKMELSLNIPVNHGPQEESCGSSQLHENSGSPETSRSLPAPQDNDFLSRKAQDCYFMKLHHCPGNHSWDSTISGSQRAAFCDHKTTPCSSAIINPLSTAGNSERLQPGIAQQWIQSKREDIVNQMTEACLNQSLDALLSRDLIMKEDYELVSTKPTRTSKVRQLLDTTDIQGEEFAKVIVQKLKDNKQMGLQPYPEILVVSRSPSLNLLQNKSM
beta cell repl = inducers of MIN6 beta-cell proliferation, primary screen, ATP luminescence, uHTS; proliferation, % at 10 µM; MIN6 cells proliferation, ATPlite luminescence, 48 h; cells starved in 0.2% serum; 100% = growth in 10% serum; 330,000 tested, 0.29% active;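 active means compounds whose signal lies at least 3.5 SD above the mean of all wells on their plate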;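 further: 0% = DMSO-treated cells in low-serum medium and 100% = 10% serum control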
MC4R ag barr = MC4R agonists recruiting beta-arrestin, primary screen, cell-based, luminescence, agonist arm of biased-ligand search. AID 540308, 2011. Melanocortin receptor 4 (Homo sapiens), P32245. 360,000 tested, 0.98% active. activation, % at 8.9 µM. U2OS MC4R beta-arrestin complementation; percent of melanotan II response, DMSO zero;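 active means activation above a per-plate cutoff, the mean activation of sample wells on that plate plus 3 SD, cut at about 8% in these data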
TLR4-MyD88 BLA = inhibitors of TLR4-MyD88 association in cells, primary screen, cell-based, HeLa CL3-4, BLA complementation, FRET ratio; Toll-like receptor 4 (Homo sapiens) + Myeloid differentiation primary response protein …; HeLa CL3-4 TLR4/MyD88 BLA complementation; inhibition, % at 8.4 µM; 200,000 tested, 0.18% active; AID 861, 2007; in the data active means inhibition above about 25%;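 further: 0% = vehicle and 100% = reference inhibitor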
MC4R antagonist = MC4R antagonists of cAMP signaling, primary screen, cell-based, TR-FRET, antagonist arm of biased-ligand search | Melanocortin receptor 4 (Homo sapiens), P32245 | MC4R-expressing cells, MTII-stimulated cAMP, LANCE TR-FRET | inhibition, % at 6.5 µM | 360,000 tested, 0.48% active | AID 540295, 2011;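 active means inhibition above its plate's cutoff, the mean of tested wells on that plate plus 3 SD, cut at about 29% in these data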;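 further: 0% = Melanotan II alone and 100% = Melanotan II plus saturating MCL0020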
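System: U2OS-MC4R stable cell line; Technique: Eu-cAMP/anti-cAMP TR-FRET, emission 671 nm; Repeats: single well per compound; Also added: Melanotan II; Dosing: one concentration, 6.5 µM nominal; Schedule: 30-min compound, 1-h challenge, 1-h detection, room temperature.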
TLR9-MyD88 block = inhibitors of TLR9-MyD88 association in cells, primary screen, cell-based, CHO, BLA complementation, fluorescence; Toll-like receptor 9 (Homo sapiens) + Myeloid differentiation primary response protein …; CCF4 FRET ratio; inhibition, % at 4.98 µM; 340,000 tested, 0.21% active; AID 504734, 2011;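 active means inhibition above the mean over all tested compounds plus 3 SD, cut at about 21% in these data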;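 further: 0% = DMSO only wells and 100% = clavulanate BLA inhibitor control wells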
MC4R barr conf = MC4R beta-arrestin agonists, retest, confirmation, cell-based, luminescence, U2OS | shares compounds with MC4R ag barr | AID 602192, 2012 | activation, % at 8.9 µM | 2,400 tested, 31% active | U2OS MC4R beta-arrestin recruitment; scaled DMSO 0%, Melanotan II 100%;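 active means mean activation across replicates above the hit cutoff set in the earlier primary screen, cut at about 8% in these data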
MOR-DOR barr ag = agonists of MOR-DOR heterodimerization, counter-screen for MC4R biased agonist project, cell-based, luminescence; activation, % at 9.2 µM; shares compounds with MC4R ag barr; 2,400 tested, 5.8% active; AID 602194, 2012; U2OS PathHunter beta-arrestin, beta-gal luminescence; percent of deltorphin B response, DMSO zero;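 active means mean activation across replicates exceeds the hit threshold derived in the earlier primary screen, cut at about 18% in these data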;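 further: 100% = deltorphin B at 0.9 µM final and 0% = DMSO alone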
Starred values were filed as active, the others as inactive. In the library only some 2.1% were active in any assay of this set; here they are far more common.

How did COc1cc(/C(C)=N\NC(=O)CSc2nc3ccccc3n2C)ccc1O do in these assays?
NOD2-RIPK2 inh: -1; beta cell repl: 8; MC4R ag barr: 1; MC4R antagonist: 18; TLR9-MyD88 block: 5

How did COc1ccccc1NC(=O)C(C)N1C(=O)C2CCCCC2C1=O (configuration not stated) do in these assays?
NOD2-RIPK2 inh: -33; beta cell repl: 0; MC4R ag barr: -2; MC4R antagonist: 2; TLR9-MyD88 block: 0

Results for CCCc1cc(-c2n[nH]c(C)c2-c2ccc(C(=O)OCC)o2)c(O)cc1O ?
NOD2-RIPK2 inh: 8; beta cell repl: -5; MC4R ag barr: 13*; TLR4-MyD88 BLA: 12; MC4R antagonist: 6; TLR9-MyD88 block: -6; MC4R barr conf: 5; MOR-DOR barr ag: 3

Results for Cc1cccc(NC(=O)c2cc([N+](=O)[O-])ccc2Cl)c1O ?
NOD2-RIPK2 inh: -1; MC4R ag barr: -4; TLR4-MyD88 BLA: -10; MC4R antagonist: 11; TLR9-MyD88 block: 3

How did COc1ccc(CCNC(=O)CCCn2c(=O)c3cccn3c3cccnc32)c(OC)c1OC do in these assays?
NOD2-RIPK2 inh: -18; beta cell repl: -2; MC4R ag barr: -1; MC4R antagonist: 2; TLR9-MyD88 block: -2

What do the screens show for `CCCCCn1c(=O)c(C(=O)c2ccccc2)nc2ccccc21`?
NOD2-RIPK2 inh: -6; beta cell repl: 0; MC4R ag barr: -1; TLR4-MyD88 BLA: 4; MC4R antagonist: -3; TLR9-MyD88 block: -14

How did COc1ccccc1COCC(O)CNCCc1ccc(C(F)(F)F)cc1 (configuration not stated) do in these assays?
NOD2-RIPK2 inh: 2; beta cell repl: -5; MC4R ag barr: 11*; MC4R antagonist: 16; TLR9-MyD88 block: -5; MC4R barr conf: 8; MOR-DOR barr ag: 9

Results for COc1cccc2sc(N(CCCN(C)C)C(=O)c3sc4ccccc4c3Cl)nc12 ?
NOD2-RIPK2 inh: 7; beta cell repl: 0; MC4R ag barr: 17*; TLR4-MyD88 BLA: 0; MC4R antagonist: -11; TLR9-MyD88 block: -7; MC4R barr conf: 20*; MOR-DOR barr ag: 24*

What do the screens show for `CC1CCCCC1NC(=O)NC(=O)COC(=O)c1ccc(OC(F)F)cc1` (configuration not stated)?
NOD2-RIPK2 inh: -1; beta cell repl: -1; MC4R ag barr: 10*; MC4R antagonist: -1; TLR9-MyD88 block: 5; MC4R barr conf: 3; MOR-DOR barr ag: 9

How did c1ccc(Cn2nnc3c(Nc4ccc5c(c4)OCO5)nc(C4CC4)nc32)cc1 do in these assays?
NOD2-RIPK2 inh: -2; beta cell repl: -4; MC4R ag barr: 18*; TLR4-MyD88 BLA: 8; MC4R antagonist: 9; TLR9-MyD88 block: -1; MC4R barr conf: 3; MOR-DOR barr ag: 5

Results for COc1ccc(-c2cc(NC=O)c3ncc(-c4cccc(C(C)=O)c4)n3c2)cc1 ?
NOD2-RIPK2 inh: -1; MC4R ag barr: 13*; MC4R antagonist: 11; MC4R barr conf: 13*; MOR-DOR barr ag: 2

How did CCN(Cc1ccccc1)S(=O)(=O)c1ccc(S(=O)(=O)N(Cc2ccccn2)Cc2ccco2)cc1 do in these assays?
NOD2-RIPK2 inh: -1; beta cell repl: -1; MC4R ag barr: 13*; TLR4-MyD88 BLA: -17; MC4R antagonist: -2; TLR9-MyD88 block: 2; MC4R barr conf: 4; MOR-DOR barr ag: 3

What do the screens show for `C=CCC[C@@H](Cc1ccc(F)cc1)C(=O)OC[C@@H](Cc1c[nH]c2ccccc12)NC(=O)[C@H](CC=C)CC(=O)N[C@H](CO)Cc1ccccc1`?
NOD2-RIPK2 inh: 0; beta cell repl: -4; MC4R ag barr: 10*; MC4R antagonist: 15; TLR9-MyD88 block: -7; MC4R barr conf: 5; MOR-DOR barr ag: 5

How did CS(=O)(=O)c1ccccc1C(=O)Nc1cccc2ncccc12 do in these assays?
NOD2-RIPK2 inh: -2; beta cell repl: 0; MC4R ag barr: -3; MC4R antagonist: 8; TLR9-MyD88 block: 2

How did Brc1ccc(NCc2cccc3ccccc23)nc1 do in these assays?
NOD2-RIPK2 inh: -10; beta cell repl: -1; MC4R ag barr: 0; TLR4-MyD88 BLA: 1; MC4R antagonist: 0; TLR9-MyD88 block: 10

Results for COc1ccccc1-c1cc(NC=O)c2ncc(-c3ccc(F)cc3)n2c1 ?
NOD2-RIPK2 inh: -10; MC4R ag barr: 18*; MC4R antagonist: 14; MC4R barr conf: 18*; MOR-DOR barr ag: 4

How did COc1ccc2c(C)nc(Nc3nc(C)cc(=O)[nH]3)nc2c1 do in these assays?
TLR4-MyD88 BLA: -11

How did C/C(=N\Nc1nncc2ccccc12)c1cccc(OC(F)F)c1 do in these assays?
NOD2-RIPK2 inh: -11; beta cell repl: 0; MC4R ag barr: 17*; MC4R antagonist: 7; TLR9-MyD88 block: -5; MC4R barr conf: 0; MOR-DOR barr ag: 6

How did Cc1ccc(-n2c(O)c(/C=N/NC(=O)C3COc4ccccc4O3)c3ccccc3c2=O)cc1 (configuration not stated) do in these assays?
NOD2-RIPK2 inh: 11; beta cell repl: -6; MC4R ag barr: 3; TLR4-MyD88 BLA: 9; MC4R antagonist: 6; TLR9-MyD88 block: 15

Results for CCOc1cc(N2CCOCC2)c(OCC)cc1NC(=O)c1cccc(S(=O)(=O)N2CCOCC2)c1 ?
NOD2-RIPK2 inh: -11; beta cell repl: -3; MC4R ag barr: -1; MC4R antagonist: -1; TLR9-MyD88 block: -2

How did CCOc1ccc(NC(=O)CN2CCc3cc4c(cc3C2)OCCCO4)cc1OCC do in these assays?
NOD2-RIPK2 inh: -5; beta cell repl: -2; MC4R ag barr: -2; MC4R antagonist: 21; TLR9-MyD88 block: -6

What do the screens show for `CCC(=O)Nc1sc(Cc2ccccc2)c(C)c1C(N)=O`?
NOD2-RIPK2 inh: -6; beta cell repl: 3; MC4R ag barr: -3; TLR4-MyD88 BLA: -8; MC4R antagonist: 3; TLR9-MyD88 block: -3

How did O=C(CCN1CCC(c2cccs2)=N1)c1cccs1 do in these assays?
NOD2-RIPK2 inh: 1; beta cell repl: 0; MC4R ag barr: 0; MC4R antagonist: -4

Screening data deposited in PubChem by several laboratories.
